Here are results for six molecules from article PMC3590845 (Bioorganic & medicinal chemistry, 2012).

A short description of data set [1]: GSH-activated NO release by chemiluminescence. In kind it is physicochemical. The following applies: 4 mM GSH; for NO yield (mol)/mol of compound mean (SE): pH 7.4 phosphate buffer, 37 °C; for NO release on reaction with GSH (in words): chemiluminescence assay. In outline: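 Pre-warmed (37 °C) pH 7.4 phosphate buffer with 4 mM GSH was sparged with inert gas until the detector response was steady. Test compound was then injected to start the reaction, and NO release was followed over time. The integrated release curve gave mol NO released per mol compound.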

The subject of data set [2] is H1703 cells. The experiment in a line: In vitro metabolism in cells followed by LC/MS. In kind it is in vitro ADME, human. The following applies: compound 12 at 5 μM for 5, 30 and 60 min. The procedure, abridged:
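H1703 cells were plated in flasks, incubated overnight at 37 °C, then exposed to test compound. At each time point, cells were scraped into 10 mM HCl and lysed by freeze–thaw, then 5-sulfosalicylic acid was added. After spinning at 8000×g for 10 min, supernatants were run on C18 LC/MS (APCI positive ions, water/acetonitrile/0.1% formic acid gradient). Parent and arylated-GSH ions were tracked as extracted ion chromatograms.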

The subject of data set [3] is H1703 cells xenografted in athymic mice. The experiment in a line: H1703 xenograft in athymic mice. The class given is in vivo. As to conditions: 20 μmol/kg ip, five times a week for four weeks. The procedure, abridged:
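H1703 cells (5 × 10^6) were injected s.c. into one flank of 7-week-old female athymic NCr-nu/nu mice. Dosing started once tumors reached 2 × 2 × 2 mm3, typically after four weeks. Test compound was given as Pluronic P123 micelles, and controls received vehicle (2.25% Pluronic P123 in PBS) ip. Body weights were recorded three times weekly.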

The test system of data set [4] is H1703 cells. The experiment in a line: Western blot of stress signaling and apoptosis. In kind it is cell-based, human. As to conditions: 1 μM. In outline: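 After treatment of H1703 cells, lysates were immunoblotted for caspase 3, caspase 7, PARP, phospho-SAPK/JNK, phospho-c-jun and ATF3. PARP was scored as the full-length band versus the 89-kDa cleaved fragment.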
On the technique in general: Immunoblotting shows a protein as a band on a membrane.

As for `CCOC(=O)N1CCCN(/[N+]([O-])=N/Oc2ccc([N+](=O)[O-])cc2[N+](=O)[O-])CC1` [Compound 2, reference compound], the “NO yield (mol)/mol of compound mean (SE)” value in data set [1] was 2.00 (0.04) mol/mol of compound.

As to `CCOC(=O)N1CCN(/[N+]([O-])=N/Oc2ccc([N+](=O)[O-])cc2C#N)CC1` [Compound 12], in data set [1], the “NO release on reaction with GSH (in words)” value (shortened to “NO release on reaction”) is listed as “essentially quantitative amounts of NO” and the “NO yield (mol)/mol of compound mean (SE)” value is 2.04 (0.01) mol/mol of compound. For the same molecule, in the data set with H1703 cells [2], the “Decomposition / metabolic turnover in cells” value is given as “over 1 h”. In addition, the Body weights entry in data set [3] is given as “did not affect body weights”. For the same molecule, in the data set on H1703 cells [4], the ATF3 level result is “upregulated”; the “Apoptosis (cleavage of PARP and caspases 3 and 7)” value was “activated within 4 h”. In addition, the “SAPK/JNK stress signaling pathway” value with H1703 cells [4] (phosphorylation of SAPK/JNK and c-jun after 4 h) is recorded as “activated”.

For the molecule `CCOC(=O)N1CCN(/[N+]([O-])=N/Oc2ccc(C#N)cc2[N+](=O)[O-])CC1` [Compound 13], in data set [1], the “NO release on reaction” value is listed as “essentially quantitative amounts of NO” and the “NO yield (mol)/mol of compound mean (SE)” value was 2.02 (0.06) mol/mol of compound.

In the case of `CCOC(=O)N1CCCN(/[N+]([O-])=N/Oc2ccc([N+](=O)[O-])cc2C#N)CC1` [Compound 15], in data set [1], the “NO release on reaction” value is on record as “essentially quantitative amounts of NO” and the “NO yield (mol)/mol of compound mean (SE)” value is on record as 2.01 (0.03) mol/mol of compound.

For the molecule `CCOC(=O)N1CCCN(/[N+]([O-])=N/Oc2ccc(C#N)cc2[N+](=O)[O-])CC1` [Compound 16], in data set [1], the “NO release on reaction” value is recorded as “essentially quantitative amounts of NO” and the “NO yield (mol)/mol of compound mean (SE)” value is on record as 1.96 (0.04) mol/mol of compound.

Regarding `CCOC(=O)N1CCN(/[N+]([O-])=N/Oc2ccc([N+](=O)[O-])cc2[N+](=O)[O-])CC1` [JS-K, reference compound], in data set [1], the “NO yield (mol)/mol of compound mean (SE)” value was 1.96 (0.03) mol/mol of compound. The “Decomposition / metabolic turnover in cells” value in the data set with H1703 cells [2] was “near complete metabolic turnover of JS-K in as few as ten minutes”.
